In brackets after ≈: the same amount, converted by molar mass.
What was measured:
Type in all cases: functional
[1] = test system: Candida dubliniensis; assay: Antifungal activity against Candida dubliniensis 10035 assessed as compound concentration at which paradoxical growth of observed after 48 hrs
In short: (§1)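 In the same broth dilution (CLSI M27-A3) tests, read at 24 or 48 h, this is the range of drug concentrations over which paradoxical growth appeared. It was not set when growth occurred across the whole tested range (trailing).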

[2] = test system: Candida dubliniensis; assay: Antifungal activity against Candida dubliniensis 10035 by hemocytometry
In short: (§2)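 Minimal fungicidal concentration from the broth dilution test, defined as the lowest drug level giving ≥99.9% reduction in CFU/ml. Inocula were adjusted by hemocytometer.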

[3] = test system: Candida dubliniensis; assay: Antifungal activity against Candida dubliniensis 9453 assessed as compound concentration at which paradoxical growth of observed after 24 hrs; in short: as §1
[4] = test system: Candida dubliniensis; assay: Antifungal activity against Candida dubliniensis 10033 assessed as compound concentration at which paradoxical growth of observed after 24 hrs; in short: as §1
[5] = test system: Candida dubliniensis; assay: Antifungal activity against Candida dubliniensis FMR 10032 infected in OF1 mouse assessed as fungal count in spleen at 10 mg/kg/day, iv […]
In short: (§3)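 Immunocompetent male OF1 mice, 10 per group, were challenged i.v. with 1.5 × 10^7 CFU. Drug was given i.v. once daily at 1 or 10 mg/kg for 3 days, starting 24 h post-challenge; controls were untreated. Mice were killed 1 day after the last dose. Kidneys and spleen were homogenized in saline, serial 10-fold dilutions were plated on Sabouraud agar at 35°C for 3 days, and mean log10 CFU was reported.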

[6] = test system: Candida dubliniensis; assay: Antifungal activity against Candida dubliniensis 10035 after 48 hrs; conditions: Candida dubliniensis, 10035, 48 h
In short: (§4)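 CLSI M27-A3 broth microdilution. Yeast inoculum was adjusted with a hemocytometer. MIC was read at 24 h or 48 h as the lowest concentration giving 50% growth inhibition.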

[7] = test system: Candida dubliniensis; assay: Antifungal activity against Candida dubliniensis 10034 assessed as compound concentration at which paradoxical growth of observed after 24 hrs; in short: as §1
[8] = test system: Candida dubliniensis; assay: Antifungal activity against Candida dubliniensis FMR 10032 infected in immunosuppressed OF1 mouse assessed as fungal count in spleen at 1 mg/kg/day, iv […]
In short: (§5)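 Male OF1 mice, 10 per group, were immunosuppressed on infection day with cyclophosphamide 200 mg/kg i.p. plus 5-fluorouracil 150 mg/kg i.v., then challenged i.v. with 1.5 × 10^5 CFU. Drug was given at 1 mg/kg i.v. once daily for 5 days, starting 24 h after challenge. One day after treatment ended, kidney and spleen homogenates were plated in 10-fold dilutions on Sabouraud agar (35°C, 3 days) and mean log10 CFU was reported.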

[9] = test system: Candida dubliniensis; assay: Antifungal activity against Candida dubliniensis 10033 after 48 hrs; conditions: Candida dubliniensis, 10033, 48 h; in short: as §4
[10] = test system: Candida dubliniensis; assay: Antifungal activity against Candida dubliniensis 9453 by hemocytometry; in short: as §2
[11] = test system: Candida dubliniensis; assay: Antifungal activity against Candida dubliniensis 10031 assessed as compound concentration at which paradoxical growth of observed after 24 hrs; in short: as §1
[12] = test system: Candida dubliniensis; assay: Antifungal activity against Candida dubliniensis 10034 by hemocytometry; in short: as §2
[13] = test system: Candida dubliniensis; assay: Antifungal activity against Candida dubliniensis 10031 by hemocytometry; in short: as §2
[14] = test system: Candida dubliniensis; assay: Antifungal activity against Candida dubliniensis 10033 by hemocytometry; in short: as §2
[15] = test system: Candida dubliniensis; assay: Antifungal activity against Candida dubliniensis 9456 assessed as compound concentration at which paradoxical growth of observed after 24 hrs; in short: as §1
[16] = test system: Candida dubliniensis; assay: Antifungal activity against Candida dubliniensis FMR 10032 infected in OF1 mouse assessed as fungal count in kidney at 1 mg/kg/day, iv […]; in short: as §3
[17] = test system: Candida dubliniensis; assay: Antifungal activity against Candida dubliniensis FMR 10034 infected in OF1 mouse assessed as fungal count in kidney at 10 mg/kg/day, iv […]; in short: as §3
[18] = test system: Candida dubliniensis; assay: Antifungal activity against Candida dubliniensis 9456 after 24 hrs; conditions: Candida dubliniensis, 9456, 24 h; in short: as §4
[19] = test system: Candida dubliniensis; assay: Antifungal activity against Candida dubliniensis 10034 assessed as compound concentration at which paradoxical growth of observed after 48 hrs; in short: as §1
[20] = test system: Candida dubliniensis; assay: Antifungal activity against Candida dubliniensis 9456 by hemocytometry; in short: as §2
[21] = test system: Candida dubliniensis; assay: Antifungal activity against Candida dubliniensis 10031 after 24 hrs; conditions: Candida dubliniensis, 10031, 24 h; in short: as §4
[22] = test system: Candida dubliniensis; assay: Antifungal activity against Candida dubliniensis 9453 after 48 hrs; conditions: Candida dubliniensis, 9453, 48 h; in short: as §4
[23] = test system: Candida dubliniensis; assay: Antifungal activity against Candida dubliniensis 10032 after 48 hrs; conditions: Candida dubliniensis, 10032, 48 h; in short: as §4
[24] = test system: Candida dubliniensis; assay: Antifungal activity against Candida dubliniensis 10031 after 48 hrs; conditions: Candida dubliniensis, 10031, 48 h; in short: as §4
[25] = test system: Candida dubliniensis; assay: Antifungal activity against Candida dubliniensis FMR 10032 infected in OF1 mouse assessed as fungal count in spleen at 1 mg/kg/day, iv […]; in short: as §3
[26] = test system: Candida dubliniensis; assay: Antifungal activity against Candida dubliniensis 10032 after 24 hrs; conditions: Candida dubliniensis, 10032, 24 h; in short: as §4
[27] = test system: Candida dubliniensis; assay: Antifungal activity against Candida dubliniensis 10033 assessed as compound concentration at which paradoxical growth of observed after 48 hrs
In short: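 Broth dilution susceptibility testing of yeasts per CLSI reference method M27-A3, with inocula adjusted by hemocytometer count. Wells were read at 24 and 48 h. The paradoxical growth range is the span of drug concentrations (μg/ml) over which growth reappeared above the inhibitory concentration. Where growth occurred across the entire concentration range (trailing), no range was determined.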

[28] = test system: Candida dubliniensis; assay: Antifungal activity against Candida dubliniensis 10035 after 24 hrs; conditions: Candida dubliniensis, 10035, 24 h; in short: as §4
[29] = test system: Candida dubliniensis; assay: Antifungal activity against Candida dubliniensis FMR 10034 infected in OF1 mouse assessed as fungal count in spleen at 1 mg/kg/day, iv […]; in short: as §3
[30] = test system: Candida dubliniensis; assay: Antifungal activity against Candida dubliniensis 9453 after 24 hrs; conditions: Candida dubliniensis, 9453, 24 h; in short: as §4
[31] = test system: Candida dubliniensis; assay: Antifungal activity against Candida dubliniensis 10034 after 24 hrs; conditions: Candida dubliniensis, 10034, 24 h; in short: as §4
[32] = test system: Candida dubliniensis; assay: Antifungal activity against Candida dubliniensis 10034 after 48 hrs; conditions: Candida dubliniensis, 10034, 48 h; in short: as §4
[33] = test system: Candida dubliniensis; assay: Antifungal activity against Candida dubliniensis FMR 10034 infected in immunosuppressed OF1 mouse assessed as fungal count in spleen at 1 mg/kg/day, iv […]; in short: as §5
[34] = test system: Candida dubliniensis; assay: Antifungal activity against Candida dubliniensis FMR 10034 infected in immunosuppressed OF1 mouse assessed as fungal count in kidney at 1 mg/kg/day, iv […]; in short: as §5
[35] = test system: Candida dubliniensis; assay: Antifungal activity against Candida dubliniensis FMR 10032 infected in immunosuppressed OF1 mouse assessed as fungal count in kidney at 1 mg/kg/day, iv […]; in short: as §5
[36] = test system: Candida dubliniensis; assay: Antifungal activity against Candida dubliniensis FMR 10034 infected in OF1 mouse assessed as fungal count in spleen at 10 mg/kg/day, iv […]; in short: as §3
[37] = test system: Candida dubliniensis; assay: Antifungal activity against Candida dubliniensis FMR 10032 infected in OF1 mouse assessed as fungal count in kidney at 10 mg/kg/day, iv […]; in short: as §3
[38] = test system: Candida dubliniensis; assay: Antifungal activity against Candida dubliniensis 9456 after 48 hrs; conditions: Candida dubliniensis, 9456, 48 h; in short: as §4
[39] = test system: Candida dubliniensis; assay: Antifungal activity against Candida dubliniensis 10033 after 24 hrs; conditions: Candida dubliniensis, 10033, 24 h; in short: as §4
[40] = test system: Candida dubliniensis; assay: Antifungal activity against Candida dubliniensis FMR 10034 infected in OF1 mouse assessed as fungal count in kidney at 1 mg/kg/day, iv […]; in short: as §3
[41] = test system: Candida dubliniensis; assay: Antifungal activity against Candida dubliniensis 10032 by hemocytometry; in short: as §2

CC[C@H](C)C[C@H](C)CCCCCCCCC(=O)N[C@H]1C[C@@H](O)[C@@H](NCCN)NC(=O)[C@@H]2[C@@H](O)CCN2C(=O)[C@H]([C@H](O)CCN)NC(=O)[C@H]([C@H](O)[C@@H](O)c2ccc(O)cc2)NC(=O)[C@@H]2C[C@@H](O)CN2C(=O)[C@H]([C@@H](C)O)NC1=O [CASPOFUNGIN]
Activity [1]: 8 µg/mL
MFC [2]: 0.5 µg/mL (≈ 0.457 µM)
Activity [3]: 8 µg/mL
Activity [4]: 8 µg/mL
log10cfu [5]: 3.38
MIC50 [6]: 0.06 µg/mL (≈ 0.0549 µM)
Activity [7]: 16 µg/mL
log10cfu [8]: 1.26
MIC50 [9]: 0.25 µg/mL (≈ 0.229 µM)
MFC [10]: > 16 µg/mL
Activity [11]: 8 µg/mL
MFC [12]: > 16 µg/mL
MFC [13]: > 16 µg/mL
MFC [14]: > 16 µg/mL
Activity [15]: 8 µg/mL
log10cfu [16]: 3.41
log10cfu [17]: 4.09
MIC50 [18]: 0.25 µg/mL (≈ 0.229 µM)
Activity [19]: 1 µg/mL
MFC [20]: > 16 µg/mL
MIC50 [21]: 0.125 µg/mL (≈ 0.114 µM)
MIC50 [22]: 0.25 µg/mL (≈ 0.229 µM)
MIC50 [23]: 0.06 µg/mL (≈ 0.0549 µM)
MIC50 [24]: 0.25 µg/mL (≈ 0.229 µM)
log10cfu [25]: 3.56
MIC50 [26]: 0.06 µg/mL (≈ 0.0549 µM)
Activity [27]: 2 µg/mL
MIC50 [28]: 0.06 µg/mL (≈ 0.0549 µM)
log10cfu [29]: 4.21
MIC50 [30]: 0.25 µg/mL (≈ 0.229 µM)
MIC50 [31]: 0.125 µg/mL (≈ 0.114 µM)
MIC50 [32]: 0.25 µg/mL (≈ 0.229 µM)
log10cfu [33]: 2.08
log10cfu [34]: 3.39
log10cfu [35]: 1.77
log10cfu [36]: 3.89
log10cfu [37]: 3.08
MIC50 [38]: 0.25 µg/mL (≈ 0.229 µM)
MIC50 [39]: 0.25 µg/mL (≈ 0.229 µM)
log10cfu [40]: 4.5
MFC [41]: 4 µg/mL (≈ 3.66 µM)
